Published values gathered from unrelated publications.
Protocols differ between the studies behind these lines. pIC50: −log10 of the molar value.
SLCO1B1: Solute carrier organic anion transporter family member 1B1 (SLCO1B1, Homo sapiens, UniProt Q9Y6L6)
CYP3A4: Cytochrome P450 3A4 (CYP3A4, Homo sapiens, UniProt P08684)
MMP13: Collagenase 3 (MMP13, Homo sapiens, UniProt P45452)
LNPEP: Leucyl-cystinyl aminopeptidase (LNPEP, Homo sapiens, UniProt Q9UIQ6)
Cruzipain: Cruzipain (Trypanosoma cruzi, UniProt P25779)
JAK1: Tyrosine-protein kinase JAK1 (JAK1, Homo sapiens, UniProt P23458)
CHRM1: Muscarinic acetylcholine receptor M1 (CHRM1, Homo sapiens, UniProt P11229)
PBRM1 bromodomain: Protein polybromo-1, bromodomain (PBRM1, Homo sapiens, UniProt Q86U86)

`CCCC[C@H](NC(=O)C1CN(C)C1)c1ncc(-c2cc3ccccc3nc2OC)[nH]1` has a pIC50 of < 4.52 (Histone deacetylase 11 (HDAC11, Homo sapiens, UniProt Q96DB2); enzyme activity, inhibitor).
For `C[C@]12CC[C@@H]3c4ccc(OS(=O)(=O)O)cc4CC[C@H]3[C@@H]1CCC2=O`, the pIC50 was 7.22 (SLCO1B1; transporter uptake, inhibitor, fluorescence; CHO; 30 min, pH 7.4).
The pIC50 of `O=C(N[C@@H](Cc1ccccc1)C(=O)c1noc(-c2ccccc2)n1)[C@H](Cc1ccccc1)NC(=O)N1CCOCC1` is reported as 6.70 (Papain (Carica papaya, UniProt P00784); enzyme activity, inhibitor; pH 6.5, with preincubation).
With `Fc1ccc(Nc2c(-c3ccccn3)nc3ccc(C4CC4)cn23)cc1` the pIC50 was 5.80 (CYP3A4; enzyme activity, inhibitor).
`Cn1nc(C(=O)NCc2ccc(C(=O)O)cc2)cc1-c1ccc2[nH]c(-c3cccnc3)cc2c1` has a pIC50 of 8.24 (MMP13; enzyme activity, inhibitor, FRET).
`O=S(=O)(Nc1cccc(-c2nnn[nH]2)c1)c1ccc(Cl)c(Cl)c1Cl` has a pIC50 of 5.92 (LNPEP; enzyme activity, inhibitor, fluorescence).
`O=C(COc1ccccc1Br)NCCc1nc2ccccc2[nH]1` has a pIC50 of 6.40 (Cruzipain; enzyme activity, inhibitor).
For `CCC1CN(C(=O)NCC(F)(F)F)CC1NCc1ccc(C)nc1-c1cnc2[nH]ccc2c1` (stereo not shown), the pIC50 was 6.30 (JAK1; enzyme activity, inhibitor, ADP detection).
With `Oc1c2ccccc2c2c3c(cccc13)N=N2` the pIC50 was 6.01 (JAK1; enzyme activity, inhibitor).
The pIC50 of `Cn1ccc2ccc(S(=O)(=O)Nc3cccc(-c4nnn[nH]4)c3)cc21` is reported as 4.90 (LNPEP; enzyme activity, inhibitor, fluorescence).
With `Nc1nc(N)c2nc(CNc3cccc4ccccc34)cnc2n1` the pIC50 was 4.18 (CYP3A4; enzyme activity, inhibitor, luciferase).
The pIC50 of `Cc1noc(-c2cc3cc(-c4nc(C(=O)NCc5cccnc5)[nH]c4C)ccc3[nH]2)n1` is reported as 9.19 (MMP13; enzyme activity, inhibitor, FRET).
`O=S(=O)(Nc1cccc(-c2nnn[nH]2)c1)c1scc2ccccc12` has a pIC50 of 4.96 (LNPEP; enzyme activity, inhibitor, fluorescence).
`Cc1noc(-c2cc3cc(-c4cc(C(=O)NCc5ccc(C(=O)O)cc5)nn4C)ccc3[nH]2)n1` has a pIC50 of 9.68 (MMP13; enzyme activity, inhibitor, FRET).
`COc1ccc(Cl)cc1NC(=O)COC(=O)C(CC(C)C)N1C(=O)C2CC=CCC2C1=O` (stereo not shown) has a pIC50 of 4.89 (Cruzipain; enzyme activity, inhibitor).
For `Cc1ccc(S(=O)(=O)Nc2cccc(-c3nnn[nH]3)c2)cc1C(F)(F)F`, the pIC50 was 5.64 (LNPEP; enzyme activity, inhibitor, fluorescence).
`Cc1ccc(C(C)C)c(O)c1` has a pIC50 of 2.92 (gbr-2 (Haemonchus contortus, UniProt O46124); ion current, antagonist, two-electrode voltage clamp; oocytes).
The pIC50 of `O=c1ccc2c(OCCCCOc3ccccc3)c3ccoc3c(O)c2o1` is reported as 6.80 (Potassium voltage-gated channel subfamily A member 3 (Kcna3, Mus musculus, UniProt P16390); ion current, inhibitor, patch clamp).
`CO[C@H]1/C=C/O[C@@]2(C)Oc3c(C)c(O)c4c(O)c(c(/C=N/N5CCN(C)CC5)c(O)c4c3C2=O)NC(=O)/C(C)=C\C=C\[C@H](C)[C@H](O)[C@@H](C)[C@@H](O)[C@@H](C)[C@H](OC(C)=O)[C@@H]1C` has a pIC50 of 5.89 (SLCO1B1; transporter uptake, inhibitor, fluorescence; CHO; 30 min, pH 7.4).
`CC(C)[C@H](CO)Nc1nc(Nc2cccc(Cl)c2)c2ncn(C(C)C)c2n1` gave a pIC50 of < 5.00 (Serine/threonine-protein kinase PAK 4 (PAK4, Homo sapiens, UniProt O96013); enzyme activity, inhibitor; lysate).
`COc1ccc2c(Oc3ccc4c(C(=O)Nc5ccccc5N)cccc4c3)ccnc2c1` has a pIC50 of < 6.30 (JAK1; enzyme activity, inhibitor).
The pIC50 of `Nc1ncc2c(n1)-c1c([nH]c3ccc(-c4ccc(F)cc4)cc13)CCC2` is reported as 5.41 (Dual serine/threonine and tyrosine protein kinase (DSTYK, Homo sapiens, UniProt Q6XUX3); enzyme activity, inhibitor, radiometric).
`O=S(=O)(Nc1cccc(-c2nnn[nH]2)c1)c1ccc(Br)cc1F` has a pIC50 of 5.26 (LNPEP; enzyme activity, inhibitor, fluorescence).
`CCn1ncc2c1-c1cnc(N)c(c1)O[C@H](C)c1cc(F)ccc1-c1nn(C)nc1C2` has a pIC50 of 5.94 (Insulin receptor (INSR, Homo sapiens, UniProt P06213); enzyme activity, inhibitor, radiometric).
With `CCn1c(-c2nc3cc(C(=O)N4CCC[C@@H](N)C4)cc(OC)c3n2C)cc2cccnc21` the pIC50 was 4.20 (CHRM1; calcium signal, antagonist, fluorescence).
`COC(=O)c1nc(N)n(C(=O)c2ccc(C(C)(C)C)cc2)n1` has a pIC50 of ~6.96 (Coagulation factor XII (F12, Homo sapiens, UniProt P00748); enzyme activity, inhibitor, absorbance).
For `CCOC(=O)Nc1ccc2c(c1)N(C(=O)CCN1CCOCC1)c1ccccc1S2`, the pIC50 was 5.09 (SLCO1B1; transporter uptake, inhibitor, fluorescence; CHO; 30 min, pH 7.4).
`O=S(=O)(Nc1cccc(-c2nnn[nH]2)c1)c1cc(C(F)(F)F)ccc1C(F)(F)F` has a pIC50 of 6.10 (LNPEP; enzyme activity, inhibitor, fluorescence).
With `Cc1ncsc1-c1ccc(CNC(=O)[C@@H]2C[C@@H](O)CN2C(=O)[C@@H](NC(=O)C2(F)CC2)C(C)(C)C)c(OCCOc2ccc(CN3CCN(c4cc(-c5ccccc5O)nnc4N)CC3)cc2)c1` the pIC50 was 6.30 (PBRM1 bromodomain; cell-free assay, TR-FRET).
With `N[C@@H](CC(=O)N1CCN(C(c2ccc(F)cc2)c2ccc(F)cc2)CC1)C(=O)N1Cc2ccccc2C1` the pIC50 was 5.07 (Lysosomal Pro-X carboxypeptidase (PRCP, Homo sapiens, UniProt P42785); enzyme activity, inhibitor).
The pIC50 of `Nc1ncnc2c1ncn2[C@@H]1O[C@H](CN(CC[C@H](N)C(=O)O)Cc2ccc3ccccc3c2)[C@@H](O)[C@H]1O` is reported as < 4.30 (Histone-lysine N-methyltransferase NSD2 (NSD2, Homo sapiens, UniProt O96028); enzyme activity, inhibitor).
`C[N+]1(C)CCC(OC(=O)C(c2ccccc2)c2ccccc2)CC1` gave a pIC50 of 8.44 (CHRM1; ligand displacement, radioligand).
With `CCC1CN(C(=O)NCC(F)(F)F)CC1N(C)c1ncnc2[nH]ccc12` (stereo not shown) the pIC50 was 6.03 (JAK1; enzyme activity, inhibitor, ADP detection).
With `CCOc1ccc2c(-c3cc(C)nc(Nc4cc(OC)cc(C(F)(F)F)c4)n3)cnn2n1` the pIC50 was < 5.00 (Dual specificity protein kinase CLK2 (CLK2, Homo sapiens, UniProt P49760); enzyme activity, inhibitor).
With `Cc1ncsc1-c1ccc(CNC(=O)[C@@H]2C[C@@H](O)CN2C(=O)[C@@H](NC(=O)C2(F)CC2)C(C)(C)C)c(OCCOCCOCCN2CCN(c3cc(-c4ccccc4O)nnc3N)CC2)c1` the pIC50 was 5.82 (PBRM1 bromodomain; cell-free assay, TR-FRET).
For `Cn1nc(C(=O)NCc2ccc(C(=O)O)cc2)cc1-c1ccc2[nH]c(-c3cncnc3)cc2c1`, the pIC50 was 8.17 (MMP13; enzyme activity, inhibitor, FRET).
The pIC50 of `CC(C)c1cc(NC(=O)Nc2ccc(F)c(F)c2)n(-c2ccccc2)n1` is reported as 5.39 (Kir3.1/Kir3.4 (Homo sapiens, UniProt P48544+P48549); enzyme activity in cells, inhibitor).
The pIC50 of `Cc1ncc([N+](=O)[O-])n1CCO` is reported as < 4.00 (SLCO1B1; transporter uptake, inhibitor, fluorescence; CHO; 30 min, pH 7.4).
For `CC/C=C\C/C=C\C/C=C\C/C=C\C/C=C\CCCC(=O)O`, the pIC50 was < 4.00 (Polynucleotide kinase (pseT, Enterobacteria phage T4, UniProt P06855); enzyme activity, inhibitor).
With `O=C1Nc2ccccc2C1=O` the pIC50 was < 3.80 (Aldehyde dehydrogenase, mitochondrial (ALDH2, Homo sapiens, UniProt P05091); enzyme activity, inhibitor, absorbance).
With `O=C(COc1ccc(Cl)cc1)N1CCN(Cc2ccc3c(c2)OCO3)CC1` the pIC50 was 4.46 (SLCO1B1; transporter uptake, inhibitor, fluorescence; CHO; 30 min, pH 7.4).
`Clc1ccc2[nH]c3c(NCCCN4CCOCC4)ncnc3c2c1` has a pIC50 of 4.89 (Cruzipain; enzyme activity, inhibitor).
For `CCNC(=O)c1nc(-c2ccc3[nH]c(-c4nc(C)no4)cc3c2)c(C)[nH]1`, the pIC50 was 7.96 (MMP13; enzyme activity, inhibitor, FRET).
The pIC50 of `O=S(=O)(Nc1cccc(-c2nnn[nH]2)c1)c1ccc(C(F)(F)F)c(F)c1` is reported as 5.12 (LNPEP; enzyme activity, inhibitor, fluorescence).
For `Cn1nc(C(=O)NCc2ccc(C(=O)O)cc2)cc1-c1ccc2[nH]c(-c3ccncc3)cc2c1`, the pIC50 was 9.04 (MMP13; enzyme activity, inhibitor, FRET).
With `Cc1cc(N2CCc3c(c(C)nn3CC34CCC(NC(=O)[C@@H]5COCCN5)(CC3)CC4)C2)c2cnn(C)c2n1` the pIC50 was 9.15 (Toll-like receptor 7 (TLR7, Homo sapiens, UniProt Q9NYK1); IL-6 release, inhibitor).
